Assay outcomes from PubChem.
RGS4 block: inhibitors of human RGS4; 0.45% of 310,000 active; B-score at 10 µM; HEK293 M3R/RGS4 inducible, Fluo-4 calcium flux; stronger effect = higher value; triggered by carbachol at its EC20; P49798;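 active = B-score, a plate-corrected calcium signal, over three deviations above library mean, with baseline fluorescence within five deviations of library mean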;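 note: RGS4 expression induced by doxycycline in cells with stable M3 receptor; B-score is computed from the integrated fluorescence ratio over baseline after carbachol; higher B-score means a larger calcium signal and so more RGS4 inhibition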
Target sequence (P49798 whole entry, looked up): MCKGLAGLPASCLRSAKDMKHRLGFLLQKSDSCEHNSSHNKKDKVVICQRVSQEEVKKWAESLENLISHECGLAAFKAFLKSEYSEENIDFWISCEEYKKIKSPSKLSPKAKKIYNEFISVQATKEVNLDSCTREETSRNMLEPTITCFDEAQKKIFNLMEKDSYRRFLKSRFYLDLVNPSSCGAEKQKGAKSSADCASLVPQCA
RGS4 act: RGS4 potentiation or activation | 0.92% of 310,000 active | HEK293 M3R/inducible RGS4, carbachol calcium flux Fluo4; stronger effect = lower value | B-score at 10 µM;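 active = B-score of the integrated calcium signal more than 4 SD below the library mean, with starting fluorescence not abnormally high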;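 note: negative B-score means reduced calcium response which marks RGS4 activation or potentiation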
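test system = HEK293 cells with stable M3R and inducible RGS4 | schedule = recording 10 s baseline at 1 Hz, 100 s post-agonist | technique = Fluo4-AM (2 µM) calcium-flux fluorescence, kinetic read | measure = Agonist-evoked peak-minus-minimum fluorescence over baseline, integrated ratio, B score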
MrgX1 PAM: allosterically activates human MrgX1 receptor signaling | Q96LB2 | MrgX1-HEK293, Fluo-4 calcium flux, FDSS; stronger effect = higher value | B-score at 10 µM | 0.63% of 310,000 active;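 active = plate-corrected calcium response at least 3 library SD above typical, normal starting fluorescence, not activating the receptor alone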;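 note: compound read alongside a low EC10 to EC30 dose of BAM8-22 agonist; peak minus trough fluorescence over baseline measured at the second addition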
Target sequence (Q96LB2 whole entry, looked up): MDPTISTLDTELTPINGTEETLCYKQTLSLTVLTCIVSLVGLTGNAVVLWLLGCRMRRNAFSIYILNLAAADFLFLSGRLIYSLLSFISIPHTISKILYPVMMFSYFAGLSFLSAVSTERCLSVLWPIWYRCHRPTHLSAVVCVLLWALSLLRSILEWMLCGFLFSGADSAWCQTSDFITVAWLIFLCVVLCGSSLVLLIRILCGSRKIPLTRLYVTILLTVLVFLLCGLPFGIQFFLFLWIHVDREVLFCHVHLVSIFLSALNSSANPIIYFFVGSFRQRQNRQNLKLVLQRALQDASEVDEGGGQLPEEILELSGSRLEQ
MrgX1 agonist: human MrgX1 receptor agonism, primary screen | 0.44% of 310,000 active | MrgX1-HEK293 cells, Fluo-4 calcium fluorescence, agonist mode; stronger effect = higher value | AID 588627 | B-score at 10 µM | Q96LB2;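 active = calcium response B-score plate-corrected fluorescence ratio at least 3 library SD, with starting fluorescence B-score inside 5 SD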
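Material: HEK293 cells stably expressing human MrgX1 receptor | Quantity: 15,000 cells per well | Times: Cells plated overnight, dye loaded 0.5 h 37 °C, 0.5 h room temperature | Measured by: Kinetic Fluo-4 NW fluorescence of intracellular calcium | Control set: Positive and negative controls per plate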
MrgX1 antagonist: human MrgX1 receptor antagonism, primary screen; Q96LB2; MRGX1-HEK293 calcium flux, Fluo-4, BAM8-22 antagonism; stronger effect = lower value; B-score at 10 µM; 1.3% of 310,000 active;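 active = calcium-response B-score plate-corrected more than 3 library SD below zero, starting fluorescence within 5 deviations, no agonist response on first addition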;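 note: peak minus trough fluorescence over baseline after final BAM8-22 challenge near maximal dose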
MrgX1 allo conf: confirmation of human MrgX1 receptor positive allosteric modulators | shares compounds with MrgX1 PAM | MrgX1-HEK293, Fluo-4 calcium fluorescence, FDSS | activation (ratio percentage), % at 10 µM | 13% of 1,200 active;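 active = ratio at least 3 SD above the weak peptide control, stable starting fluorescence, no direct agonism earlier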;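 note: compound followed by low BAM8-22 agonist challenge near EC20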
HEK293 Ca flux: MrgX1 antagonist counter-screen hit in parental HEK293 cells. fluorescence ratio F(max-min)/F0 at 10 µM. AID 624111. shares compounds with MrgX1 antagonist. 2% of 4,000 active. Fluo-4 calcium fluorescence, FDSS;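 active = duplicate-averaged calcium fluorescence ratio at least three times the standard deviation of buffer wells, a nonspecific response in parental cells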
HEK293 Ca counter: activity in parental HEK293 cells without MrgX1. fluorescence ratio F(max-min)/F0 at 10 µM. shares compounds with MrgX1 antagonist. 0.4% of 4,000 active. parental HEK293 calcium flux, Fluo-4 fluorescence ratio; stronger effect = higher value;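 active = calcium fluorescence ratio, averaged over duplicates, at least 3 SD of the buffer-well ratio, meaning a nonspecific response in receptor-free cells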;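 note: untransfected parental HEK293 lacking MrgX1 used as counterscreen for MrgX1 allosteric activators; fluorescence change taken during the second addition on a kinetic imager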
HEK293 Ca cntr2: MrgX1 activator counter-screen hit in parental HEK293 cells | AID 624115 | 8.7% of 4,000 active | fluorescence ratio F(max-min)/F0 at 10 µM | shares compounds with MrgX1 antagonist | Fluo-4 calcium fluorescence (FDSS); stronger effect = higher value;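 active = calcium fluorescence ratio at least three times the spread of buffer wells, meaning a non-specific response in parental cells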
A number is an active result; i = inactive; nt = no result shown. Only some compounds are listed: those with a hit (about 3.5% of all), similar ones and a draw of the others.

SMILES	RGS4 block	RGS4 act	MrgX1 PAM	MrgX1 agonist	MrgX1 antagonist	MrgX1 allo conf	HEK293 Ca flux	HEK293 Ca counter	HEK293 Ca cntr2
CCN(c1ccccc1)S(=O)(=O)c1ccc(Cl)nc1	i	i	9.4	i	i	i	i	i	i
CCCNC(=O)CS(=O)(=O)c1ccccc1	i	i	i	i	i	nt	nt	nt	nt
COc1ccc(S(=O)(=O)NCC(c2ccco2)N2CCc3ccccc32)cc1 (stereo not drawn)	i	i	i	i	i	nt	nt	nt	nt
CCOC(=O)Nc1nc(C)c(C(=O)c2ccc(Cl)cc2)s1	i	i	i	i	i	nt	nt	nt	nt
CC(C)[C@@H](COc1ccccc1)N1CCN(Cc2ccccc2)CCC1=O	i	i	14.2	i	i	i	i	i	i
Nc1nc(Nc2ccccc2)nc2ccccc12	i	i	i	i	i	nt	nt	nt	nt
CC(C)S(=O)(=O)C1=NSC2=NC(=O)/C(=C\c3ccc(OC(=O)c4ccco4)cc3)C(=N)N21	i	i	35	i	i	i	i	i	i
CC(SCc1ccc(C(=O)O)o1)c1ccc(C(=O)O)o1 (stereo not drawn)	i	i	i	i	i	nt	nt	nt	nt
CCn1c(SCC(=O)Nc2ccc3c(c2)OCCO3)nnc1-c1ccco1	i	i	i	i	i	nt	nt	nt	nt
O=c1[nH]c(NCCO)nc2c1C1(CCCCC1)Cc1ccccc1-2	nt	nt	i	i	i	nt	nt	nt	nt
COc1ccc(-c2csc(NC(=O)COc3ccc(N(C)S(=O)(=O)c4ccc(C)cc4)cc3)n2)cc1	i	i	i	i	i	nt	nt	nt	nt
O=C(CCc1nnc(Cc2c[nH]c3ccccc23)o1)NC1CCCC1	i	i	16.2	i	i	i	i	i	i
Oc1ccccc1-c1cc(-c2ccc3c(c2)OCCO3)n[nH]1	i	i	6.92	i	i	i	i	i	i
Cc1ccc(NC(=O)c2ccccc2O)cc1	i	i	11	i	i	i	i	i	i
COc1ccc(CCNC(=O)c2c[nH]c3ccc(F)cc3c2=O)cc1OC	i	i	i	i	i	nt	nt	nt	nt
N#CC1=C(N)Oc2c(ccc3ccccc23)C1c1ccsc1 (stereo not drawn)	i	i	13.8	i	i	i	i	i	i
CCOc1ccc(NC(=O)C2C3CCC4C(CCC32)C4(Cl)Cl)cc1 (stereo not drawn)	i	i	i	i	i	nt	nt	nt	nt
CC(=O)Nc1sc(/C(C#N)=C\c2cccc(Cl)c2)nc1-c1ccc(C)cc1	i	i	20	i	i	i	0.0645	i	58.7
CCCCOCCCN1CC(=O)N2C(C)c3[nH]c4ccccc4c3C[C@H]2C1=O (stereo partly drawn)	i	i	7.5	i	i	i	i	i	i
CCOc1ccc(N(CC(=O)N2CCc3ccccc32)S(=O)(=O)c2c(C)noc2C)cc1	i	i	i	i	i	nt	nt	nt	nt
COc1ccc(-c2nn(-c3ccccc3)cc2CO)cc1	i	i	10	i	i	i	i	i	i
COCCOc1cc2ncnc(N3CCC(C(=O)O)CC3)c2cc1OCCOC	i	i	i	i	i	nt	nt	nt	nt
Cc1nn(C(=O)c2cccs2)c(N)c1-c1ccccc1	i	i	9.3	i	i	i	i	i	i
O=c1oc2ccccc2c(Nc2cccc3cccnc23)c1[N+](=O)[O-]	i	i	i	i	i	nt	nt	nt	nt
CCOC(=O)/C(C#N)=C/c1cc2cc(C)c(C)cc2nc1Cl	i	i	i	i	i	nt	nt	nt	nt
SMILES	RGS4 block	RGS4 act	MrgX1 PAM	MrgX1 agonist	MrgX1 antagonist	MrgX1 allo conf	HEK293 Ca flux	HEK293 Ca counter	HEK293 Ca cntr2
Cc1cc(N=Cc2c(O)ccc3ccccc23)no1	i	i	i	i	i	nt	nt	nt	nt
O=C(Nc1ccc(F)cc1)C1C2CCC3C(CCC21)C3(Cl)Cl (stereo not drawn)	i	i	9.37	i	i	i	i	i	i
O=[N+]([O-])c1cccc(N/N=C/c2cc([N+](=O)[O-])ccc2O)c1	i	i	i	i	i	nt	nt	nt	nt
CC1(C)CC(=O)c2sc(NC(=O)C3COc4ccccc4O3)nc2C1 (stereo not drawn)	i	i	9.44	i	i	i	i	i	i
O=C(NCCNC(=O)c1ccc(-c2ccc(Cl)c(Cl)c2)o1)c1cnccn1	i	i	7.2	i	i	i	i	i	i
Cc1ccc(Nc2nc(-c3cccnc3)cs2)cc1C	i	i	6.5	i	i	i	i	i	i
COCCN(C(=O)COC(=O)c1ccc(C=O)cc1)c1c(N)n(Cc2ccccc2)c(=O)[nH]c1=O	i	i	i	i	i	nt	nt	nt	nt
CCN(CC)C(=O)C(=O)c1cccn1-c1cccc(OC)c1C#N	i	i	i	i	i	nt	nt	nt	nt
Cc1cccc2sc(NNC(=O)c3cc(=O)c4ccccc4o3)nc12	i	i	i	i	i	nt	nt	nt	nt
COc1ccc(CCNC(=O)CN(c2ccc(OC)c(OC)c2)S(=O)(=O)c2ccccc2)cc1OC	i	i	i	i	i	nt	nt	nt	nt
COc1ccc(NC(=O)c2cccc(C(=O)Nc3ccc(OC)cc3)n2)cc1	i	i	8.8	i	i	i	i	i	i
CCN(C(=O)c1c(N)cnn1C)c1ccccc1	i	i	10	i	i	i	i	i	i
Cc1cc(SCC(=O)c2ccc(O)c(O)c2)nc2ccccc12	i	i	11	i	i	i	i	i	i
CCOC(=O)c1ccc(NC(=O)C2CC3CCC2C3)cc1 (stereo not drawn)	i	i	7.5	i	i	i	i	i	i
O=C(Cn1nnc2ccccc21)NCc1ccccc1	i	i	7.19	i	i	i	i	i	i
Cc1ccc(Oc2ccc(Cl)cc2N)cc1	i	i	6.8	i	i	i	i	i	i
Cc1ccc(Cl)cc1N1CCN(C(=O)c2ccc(CS(=O)Cc3ccc(Cl)cc3)o2)CC1 (stereo not drawn)	i	i	i	i	i	nt	nt	nt	nt
Nc1ccccc1C(=O)NC12CC3CC(CC(C3)C1)C2	i	i	10	i	i	i	i	i	i
CCCCC1(C)NC(=O)c2c(C)sc(C(=O)OCC)c2N1 (stereo not drawn)	i	i	8.3	i	i	i	i	i	i
CCOC(=O)c1c(NC(=O)c2cc(-c3ccc(O)cc3)on2)sc(C(C)=O)c1C	i	i	i	i	i	nt	nt	nt	nt
CCCn1c(=O)c(C(=O)Nc2cccc(C)c2)c(O)c2ccccc21	i	i	7.2	i	i	i	i	i	i
O=C(c1ccc(Br)cc1)N(c1ccccn1)C1CCCCC1	i	i	19	i	i	i	i	i	i
CCCCn1c(N)c(N(CCC(C)C)C(=O)CCN2C(=O)C3CC=CCC3C2=O)c(=O)[nH]c1=O (stereo not drawn)	i	i	i	i	i	nt	nt	nt	nt
Cc1ncc(CO)c2c1Oc1nc(-c3ccccc3F)nc(SCC(=O)N(C)c3ccccc3)c1C2	i	i	i	i	i	nt	nt	nt	nt
O=C(Nc1cccc(C(=O)O)c1)/C(=C\c1ccccc1)NC(=O)c1cccc2ccccc12	i	i	i	i	i	nt	nt	nt	nt
COC(=O)c1cc(Sc2c(Cl)cccc2Cl)ccn1	i	i	46	i	i	20%	i	i	i
